From ChEMBL document CHEMBL1649480, “Farnesol-induced apoptosis in Candida albicans” (2009)
Active and inactive are the calls of the source. No cut-off for these calls is given here.

Tests used:
Candida albicans [1] = assay: Downregulation of GRE3 expression in Candida albicans SC5314 at 40 uM after 24 hrs by MALDI-TOF MS; format: functional, organism-based
How it was run: (§1)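 Overnight YNB-glucose SC5314 culture, PBS-washed, adjusted to OD600 0.1 and treated 24 h with 40 or 200 μM farnesol (methanol in controls). Proteomes were compared with untreated cells by 2D SDS-PAGE and MALDI-TOF MS, searched against NCBI nonredundant database. Spots were counted as changed at ≥1.5-fold in three independent experiments.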

Candida albicans [2] = assay: Downregulation of Glyceraldehyde-3-phosphate dehydrogenase expression in Candida albicans SC5314 at 40 uM after 24 hrs by MALDI-TOF MS; format: functional, organism-based; how it was run: as §1
Candida albicans [3] = assay: Downregulation of ATP synthase subunit D expression in Candida albicans SC5314 at 200 uM after 24 hrs by MALDI-TOF MS; format: functional, organism-based; how it was run: as §1
Candida albicans [4] = assay: Upregulation of 6-Phosphogluconate dehydrogenase expression in Candida albicans SC5314 at 40 uM after 24 hrs by MALDI-TOF MS; format: functional, organism-based; how it was run: as §1
Candida albicans [5] = assay: Upregulation of Heat shock protein 70 expression in Candida albicans SC5314 at 40 uM after 24 hrs by MALDI-TOF MS; format: functional, organism-based; how it was run: as §1
Candida albicans [6] = assay: Upregulation of Putative Rho protein GDP dissociation factor expression in Candida albicans SC5314 at 200 uM after 24 hrs by MALDI-TOF MS; format: functional, organism-based
How it was run: (§2)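 SC5314 grown overnight at 30°C, 120 rpm, in yeast nitrogen base (pH 7.0) with 50 mM glucose. Cells were washed in PBS and adjusted to OD600 0.1, then treated 24 h with farnesol from a methanol dilution; controls received methanol. Proteomes of treated and untreated cells were compared by 2-D SDS-PAGE and MALDI-TOF MS, with ProFound searches of the NCBI nonredundant database. Spots changed at least 1.5-fold in three independent experiments were counted.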

Candida albicans [7] = assay: Upregulation of Heat shock protein 60 expression in Candida albicans SC5314 at 200 uM after 24 hrs by MALDI-TOF MS; format: functional, organism-based; how it was run: as §1
Candida albicans [8] = assay: Upregulation of Manganese superoxide dismutase expression in Candida albicans SC5314 at 200 uM after 24 hrs by MALDI-TOF MS; format: functional, organism-based; how it was run: as §2
Candida albicans [9] = assay: Upregulation of Putative aspartate aminotransferase expression in Candida albicans SC5314 at 200 uM after 24 hrs by MALDI-TOF MS; format: functional, organism-based; how it was run: as §2
Candida albicans [10] = assay: Induction of ROS accumulation in mitochondria of Candida albicans SC5314 at 200 uM after 3 hrs by Fluorescence analysis; format: functional
How it was run: (§3)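 Cells were exposed 3 h to 40, 100 or 200 μM farnesol, with methanol control and H2O2 positive control. Washed cells were stained 30 min in the dark with a mix of dichlorodihydrofluorescein diacetate, propidium iodide and calcofluor white, then washed and viewed by confocal microscopy. % green (ROS) cells of all cells was scored, with red (necrotic) cells scored separately.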

Candida albicans [11] = assay: Induction of apoptosis in Candida albicans SC5314 assessed as cell death level at 100 uM after 3 hrs by Fluorescence analysis; format: functional
How it was run: (§4)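 Washed, OD600 0.1 SC5314 cells (overnight culture at 30°C in YNB pH 7.0 with 50 mM glucose) exposed 3 h to farnesol, with methanol vehicle and H2O2 controls. Stained 30 min in the dark with a mix of dichlorodihydrofluorescein diacetate, propidium iodide and calcofluor white, then PBS-washed. Confocal imaging; red propidium iodide-stained cells scored as a percentage of all cells.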

Candida albicans [12] = assay: Induction of apoptosis in Candida albicans SC5314 assessed as cell death level at 200 uM after 3 hrs by Fluorescence analysis; format: functional; how it was run: as §4
Candida albicans [13] = assay: Induction of ROS accumulation in mitochondria of Candida albicans SC5314 after 3 hrs by Fluorescence analysis; format: functional, organism-based; how it was run: as §3
Candida albicans [14] = assay: Increase in MCA1 expression in Candida albicans SC5314 at 10 mM after 4 hrs by quantitative PCR analysis

Question: Which results are given for CC(C)=CCC/C(C)=C/CC/C(C)=C/CO [FARNESOL]?
Answer: Activity (Candida albicans [1]): Active; Activity (Candida albicans [2]): Active; Activity (Candida albicans [3]): Active; Activity (Candida albicans [4]): Active; Activity (Candida albicans [5]): Active; Activity (Candida albicans [6]): Active; Activity (Candida albicans [7]): Active; Activity (Candida albicans [8]): Active; Activity (Candida albicans [9]): Active; Activity (Candida albicans [10]): 65%; Activity (Candida albicans [11]): 20%; Activity (Candida albicans [12]): 35%; Activity (Candida albicans [13]): Active; Activity (Candida albicans [14]): Active
